Compound activity deposited in PubChem BioAssay by SRMLSC.
H69AR growth 86K: growth inhibitors of human H69AR lung tumor cells. H69AR lung tumor viability, ATP luminescence, 72 h; active compounds read low. viability, % at 10 µM. actives 6% (n = 85,000). AID 598;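 active = viability at or below 40%; inactive = viability above 40%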;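 also: multidrug resistant small cell line overexpressing MRP-1 efflux transporter; 100% = mean luminescence of untreated control wells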
HUVEC prolif 384: blocks proliferation of human endothelial cells; HUVEC proliferation, CellTiter-Glo luminescence, 72 h; active compounds read low; viability, % at 10 µM (by protocol); actives 1.1% (n = 86,000); AID 648;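 active = viability at or below 30%; inactive = viability above 30%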;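 also: 100% = median luminescence of DMSO-only cell control wells on each plate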
Lung fibro prol: blocks proliferation of human lung fibroblasts; LL 47 human lung fibroblast viability, ATP luminescence; active compounds read low; viability, % at 10 µM; actives 1.1% (n = 85,000);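 active = viability at or below 50% in the single dose screen; inactive = viability above 50%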;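 also: compound exposure lasted 72 h before the ATP readout; 100% = median luminescence of untreated cell-only wells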
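material = human LL 47 lung fibroblast cells | dosing = compounds added from tenfold dosing solution, 0.1% DMSO final | timing = overnight cell rest, 72 h compound treatment at 37 °C | measured by = CellTiter-Glo luminescence measuring cellular ATP | evaluation = % viability versus median cells-only luminescence | control set = cell-only wells, no compound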
HCT116 PTEN-null: growth suppressors of cells with PTEN tumor suppressor deletion; HCT116 PTEN-null viability, CellTiter-Glo, 60 h; active compounds read low; viability, % at 10 µM; actives 1.2% (n = 140,000); AID 827;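 active = viability at or below a set limit, 4 SD under the median of all tested compounds, cut at about 3.7% in these data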;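 also: PTEN knockout HCT116 line with beta catenin targeted HCT116 as companion control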
HCT116 bCat-KO: beta-catenin-lacking colon tumor cell growth suppression; HCT116 beta-catenin knockout viability, CellTiter-Glo, 60 h; active compounds read low; viability, % at 10 µM; actives 1.5% (n = 140,000); AID 818;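 active = viability at or under a set limit, the compound median less 4 SD, cut at about 6% in these data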;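 also: 0% = Hyamine 1622 control at 20 µM and 100% = untreated cell control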
* hit, by the source's call; . = not tested or not shown. Many of the other results were omitted from the sample, so hits are more common in it than they were.

SMILES | H69AR growth 86K | HUVEC prolif 384 | Lung fibro prol | HCT116 PTEN-null | HCT116 bCat-KO
Cc1ccc(-c2cc(C(F)F)nc(NCC3CCCO3)n2)cc1 (stereo not drawn) | 89.1 | 80.5 | 89.0 | 56.6 | 45.4
CCCCOc1ccccc1NC(=O)CC1Nc2ccccc2NC1=O (stereo not drawn) | 40.0* | 86.3 | 97.7 | . | .
CN(C)c1cccc(C(=O)Nc2cccc(F)c2)c1 | 83.2 | 84.8 | 100.0 | 72.6 | 72.0
CCCn1c(SCC(=O)Nc2nc3c(s2)CCCC3)nc2c1c(=O)n(C)c(=O)n2C | 31.6* | 82.5 | 93.3 | 73.0 | 91.2
CCOC(=O)Nc1cc(=O)c2ccccc2o1 | 14.3* | 61.4 | . | 26.9 | 23.6
NS(=O)(=O)c1ccc(Nc2nc(-c3ccc4ccccc4c3)cs2)cc1 | 32.0* | 86.4 | 78.8 | 91.0 | 98.9
COc1cc(CCN2C(=O)c3cccc4cccc(c34)C2=O)c(S(=O)(=O)NCCCO)cc1OC | . | . | . | 96.6 | 96.0
Cc1c(N=Cc2ccc(Br)s2)cccc1[N+](=O)[O-] | . | . | . | 88.8 | 98.7
CC(C)OC(=O)/C(=C/c1cccnc1)NC(=O)c1ccccc1 | . | . | . | 84.8 | 93.1
CCOC(=O)N1C(=O)C2(CCCCC2)N(c2ccccc2Cl)C1=S | . | . | . | 87.5 | 86.0
CCN(CC)c1ccc(/C=C(\C#N)c2nc(-c3cccs3)c(NC(C)=O)s2)cc1 | . | . | . | 50.3 | 48.4
Cc1nnc(NC(=O)CSc2nc(C(C)C)nc3ccccc23)s1 | . | . | . | 37.0 | 57.3
CC([NH2+][O-])C(C)(C)NO (stereo not drawn) | 83.2 | 104.7 | 97.0 | 94.8 | 95.5
CCC(C)NS(=O)(=O)c1ccc(OC)c(Cl)c1Cl (stereo not drawn) | . | . | . | 99.5 | 99.7
COc1ccccc1-n1cnc2cc(NCc3cccs3)ccc21 | 26.7* | 41.3 | 46.1* | 15.0 | 17.9
CCOC(=O)CSC1=C(C#N)C(c2ccc(C)o2)CC(=O)N1 (stereo not drawn) | 94.3 | 33.5 | 48.6* | 15.9 | 11.7
C=CCOc1ccc(C2CC(C)=NN2c2ccccc2)cc1 (stereo not drawn) | . | . | . | 80.7 | 78.7
Cc1noc(/C=C/c2ccco2)c1S(=O)(=O)N1CCC(C(=O)NC(C)c2ccccc2)CC1 (stereo not drawn) | 12.8* | 85.8 | 95.5 | 77.1 | 75.8
COc1cccc(NC(=O)COC(=O)c2c3c(nc4ccccc24)CCC(C)C3)c1 (stereo not drawn) | 22.9* | 30.9 | 88.0 | 1.4* | 1.7*
CCCS(=O)(=O)c1c(S(=O)(=O)CCC)c2c3ccccc3ccn2c1C(=O)OC | 26.7* | 74.0 | 83.5 | 49.3 | 40.6
Nn1cnnc1N/N=C/c1cc(Br)cc(Br)c1O | . | . | . | 14.0 | 12.5
CC(Oc1cc(-c2ccccc2)cc2ccccc12)C(=O)N1CCOCC1 (stereo not drawn) | 35.8* | 80.3 | 94.2 | 77.9 | 89.7
Cc1cc(C)c2[nH]c(=O)c(CN(Cc3cccs3)C(=S)NCC3CCCO3)cc2c1 (stereo not drawn) | . | . | . | 80.3 | 76.5
CC(=O)[C@@]1(O)CC[C@H]2[C@@H]3CCC4=CC(=O)CC[C@]4(C)[C@H]3[C@@H](O)C[C@@]21C | 91.7 | 97.0 | 93.5 | 97.1 | 88.5
O=[N+]([O-])c1cccnc1N1CCC(c2cc(-c3cccc(C(F)(F)F)c3)n[nH]2)CC1 | 34.0* | 3.7* | 100.8 | 48.7 | 64.6
SMILES | H69AR growth 86K | HUVEC prolif 384 | Lung fibro prol | HCT116 PTEN-null | HCT116 bCat-KO
CCOC(=O)Cc1csc(NC(=O)c2cccs2)n1 | 96.0 | 99.8 | 105.3 | 87.8 | 87.7
CC1CC(C)CN(S(=O)(=O)c2cccc(C(=O)OCCN3CCCC3=O)c2)C1 (stereo not drawn) | 96.1 | 101.1 | 103.1 | 88.2 | 89.3
COC12NC(=O)N(C)C1(OC)C(=O)N(C)C(=O)N2C (stereo not drawn) | . | . | . | 100.6 | 107.0
CCCCOC(=O)CSC1=C(C#N)C(c2ccc3c(c2)OCO3)CC(=O)N1 (stereo not drawn) | 88.3 | 92.0 | 100.0 | 83.9 | 82.7
CC(NC(=O)c1cc(-c2ccc3c(c2)OCO3)nc2ccccc12)C(C)(C)C (stereo not drawn) | 16.3* | 76.7 | 72.4 | 48.6 | 38.3
O=C1NC(c2ccccn2)Nc2sc3c(c21)CCC3 (stereo not drawn) | 42.8 | 71.7 | 83.5 | 1.8* | 3.8*
COc1cc(NC(=O)c2cc(-c3cccs3)on2)cc(OC)c1OC | 22.7* | 66.7 | 96.2 | 54.5 | 59.3
Cc1ccc(OCc2nnc(SCc3nc4ccccc4[nH]3)n2Cc2ccco2)cc1 | 91.5 | 85.0 | 91.7 | 42.4 | 33.9
Cc1nn(-c2ccccc2)c2c1/C(=N/O)CC(C)(C)C2 | 30.0* | 105.5 | 96.8 | 80.0 | 86.7
Cc1cc(N2CCC(N(C)C3CCCC3)CC2)nc2cc(O)ccc12 | 1.1* | 75.7 | 66.1 | 77.6 | 75.5
CC1CC/C(=N/Nc2ccccc2)C(=O)N1 (stereo not drawn) | . | . | . | 97.2 | 96.4
Cc1cc(C(=O)CN2CCCC(C)C2)c(C)n1-c1ccc(F)cc1 (stereo not drawn) | . | . | . | 97.7 | 94.4
Cc1ccc(C)c(NC(=O)CN(C)C(=O)COc2ncnc3sccc23)c1 | . | . | . | 90.8 | 98.0
CCOC(=O)CNC(=O)CSc1nc2ncc(Br)cc2[nH]1 | . | 98.5 | 111.9 | 105.8 | 94.3
Cc1ccc(S(=O)(=O)NNC(=O)NC23CC4CC(CC(C4)C2)C3)cc1 | . | . | . | 98.0 | 80.4
Clc1ccc(-c2csc(N3CCc4ccccc4C3)n2)cc1 | . | . | . | 90.6 | 81.1
O=C(O)c1cc(-c2ccc3c(c2)OCO3)nc2ccccc12 | 93.9 | 94.1 | 93.5 | 101.9 | 88.4
O=C(/C=C/c1cccc(OCc2ccccc2)c1)c1cccnc1 | . | . | . | 0.7* | 2.7*
N=c1c(C(=O)NCc2ccc(F)cc2)cc2c(=O)n3ccccc3nc2n1Cc1ccco1 | . | . | . | 61.9 | 60.1
Cc1nn(-c2ccccc2)c(C)c1C(=O)OCC(=O)N1c2ccccc2NC(=O)C1(C)C | 16.9* | 76.1 | 94.0 | 57.3 | 64.1
CC(/C=C/c1cccc([N+](=O)[O-])c1)=N\NC(=O)c1ccncc1 | . | . | . | 27.9 | 20.2
O=C1C=C(Nc2ccc(O)cc2)CC(c2ccco2)C1 (stereo not drawn) | 26.2* | 64.1 | 80.0 | 31.8 | 38.5
CC1CN(S(=O)(=O)c2cccc(C(=O)OCC(=O)Nc3ccc4c(c3)OCO4)c2)CC(C)O1 (stereo not drawn) | 1.0* | 84.8 | 99.0 | 77.3 | 80.7
COC(=O)c1sc2nc(-c3ccccc3)nc(N3CCN(C)CC3)c2c1C | 70.5 | 45.7 | 79.6 | 57.9 | 58.1
Cc1ccc(C)c(N2CCN(c3nc4ccccc4c(=O)n3Cc3ccccc3)CC2)c1 | 80.5 | 99.6 | 86.7 | 46.9 | 48.3
Cc1cc2nc(-c3ccc(SCC(=O)N4CCN(C(=O)c5ccco5)CC4)nc3)[nH]c2cc1C | 12.3* | 30.2 | 72.3 | 10.0 | 12.2
COc1ccc(-n2ncc3c(N4CCCCC4)ncnc32)cc1 | 38.9* | 65.9 | 81.9 | 75.5 | 75.5
Cc1nonc1OCC(C)(COc1nonc1C)NC(=O)c1ccccc1 | 93.9 | 93.4 | 94.6 | 89.5 | 85.0
Cc1cccc(C)c1NC(=O)CNc1ncnc2sc(C)c(C)c12 | . | . | . | 104.3 | 90.7
O=C(CNS(=O)(=O)c1c(Cl)cccc1Cl)OCc1csc(-c2ccccc2)n1 | . | . | . | 96.2 | 94.3
